The data set deals with MS2 coat protein. Put plainly: apparent Kd, MS2 coat protein; higher = weaker binding; RNA-MaP array; FMN 200 µM where present. The method, boiled down: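 On Illumina sequencing-chip clusters, designs were transcribed by stalled E. coli RNA polymerase and titrated with SNAP-549-labelled MS2 coat protein (0.7 or 1.5 nM, doubling to 3 µM), without and then with constant ligand, in 100 mM Tris-HCl pH 7.5, 80 mM KCl, 4 mM MgCl2, BSA, DTT, yeast tRNA and Tween-20. Apparent Kd is the median of filtered per-cluster curve fits to green signal normalised to red-channel RNA signal and control-cluster median Fmax.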

Where [1] appears, read: designed as: OFF switch for flavin mononucleotide, no ligand.
Where [2] appears, read: ligand present: flavin mononucleotide, designed as: OFF switch for flavin mononucleotide.
Setting [3] is: designed as: ON switch for flavin mononucleotide, no ligand.
Setting [4] is: ligand present: flavin mononucleotide, designed as: ON switch for flavin mononucleotide.

Take “GCCUUACAUGAGGAUCACCCAUGUCAGGAUAUGUCAGAGUAGGUAAAACACCACUCUAAUAGAAGGGACAUGCA”: the “apparent Kd” value reads like this: under setting [1], 16.8 nM; under setting [2], 28.6 nM.

On to “UGGUACUAGGGAGGAUAUGGGAAGAUACAUGAGGAUCACCCAUGUUUAAGAAUGCCGAGAGGCAACUAGAAGGCACUAGUACCU”, for which the “apparent Kd” value by setting is: under setting [3], 1100 nM; under setting [4], 156 nM.

On to “UUAGGCUUCUAGAAGGCAGUCCAGCUGGAGGACUGAGGAUAUAGGCACCUAACAUGAGGAUCACCCAUGUUAGUGAUUCCUCAA”, for which the “apparent Kd” value under setting [1] is 38.7 nM and the “apparent Kd” value under setting [2] turned out to be 73 nM.

As for “UGAUAGGACAGAGGAUAUGCUGAUAGGAUCUACUAUCGAAGAAUCCUCACAUGAGGAUCACCCAUGUAGAAGGCUGUCCUAUCU”, the “apparent Kd” value was found to be 12 nM under setting [1] and 143 nM under setting [2].

As to “CAAGGGCAUGAGAAGGCAUAAUUUAUAUUACCACAUGUUUACAUGAGGAUCACCCAUGUUACCUAUGAGGAUAUCAUGCCUACA”, the “apparent Kd” value under setting [1] was 12.7 nM and the “apparent Kd” value under setting [2] turned out to be 10.2 nM.

“CGCCUCGUGUCGAACAUGAGGAUCACCCAUGUAAUGGGCACCGAGGAUAUCCCGCUGGCGUUAUGGGAGAAGGCGGUGGAUUUA”: the “apparent Kd” value worked out at 45 nM under setting [1] and 131 nM under setting [2].

As to “CGGAUGUGAGGAUAUACAUGAGGAUCACCCAUGUGUGCCAGCUAGCUGACUGGCACUUGUAGAAGGCACGUCUG”, the “apparent Kd” value by setting is: under setting [1], 10.8 nM; under setting [2], 22 nM.

For the sequence “UUUUUAUAAGAGAAGGAGGACUUCAUGAGGAUCACCCAUGUGUUAGUACUUAGGAUAUUUGAUAACAUGAGGAUCACCCAUGUC”, the “apparent Kd” value runs as follows: under setting [3], 31.4 nM; under setting [4], 28.1 nM.

With “CUGACGUCAGGAUAUCUGAUGUCUAACUUCGGUUAGACAUCAGAGAAGGGACAUGAGGAUCACCCAUGUCAGAA”, the “apparent Kd” value reads like this: under setting [1], 25.5 nM; under setting [2], 20.8 nM.

For “UGAUCUUGUGUCAGGAUAUGCUGGUCUCCUCUCCAGCAGAAGGGACAUGAGGAUCACCCAUGUUCUCUCUUUUU”, the “apparent Kd” value is, setting by setting: under setting [1], 11 nM; under setting [2], 28.6 nM.

With “ACGCGAUGGGAGAAGGUACUUUAAGAAUUUUUCACAUGAGGAUCACCCAUGUAAGGAUAUCCCAUCGUUAAAUAUUAUACAGCA”, the “apparent Kd” value is, setting by setting: under setting [1], 5.07 nM; under setting [2], 4.82 nM.

For “UGCUAGAAAGGAUAUACAUGAGGAUCACCCAUGUAACCCUAUAUGAGAGUUCCCGUUUGUAGAAGGUUCUCGUG”, the “apparent Kd” value stood at 16.9 nM under setting [1] and 26.5 nM under setting [2].

For the sequence “GGUCGUCAAGUCAGGAUAUCGUUUAGUCGAUGUAACGAGAAGGGACAUGAGGAUCACCCAUGUCGUCUCAUCAG”, the “apparent Kd” value runs as follows: under setting [1], 18.9 nM; under setting [2], 24.8 nM.

As to “UUAUUUUUAUGAUUGAGGAUAGGGCAGGAUAUACAUGAGGAUCACCCAUGUAAAGCAAUAAGGAGGUAGAAGGGCCAACCUCAU”, the “apparent Kd” value under setting [1] turned out to be 24.3 nM and the “apparent Kd” value under setting [2] amounted to 20.1 nM.

As to “GCAUGCGUUCGAGGAUAUCGGUGAGAAACGGAACGAGAAGGCGAUCGAAUGUCUCAUAUUAUGAACAUGAGGAUCACCCAUGUA”, the “apparent Kd” value under setting [3] worked out at 514 nM and the “apparent Kd” value under setting [4] was 131 nM.

“AAAGAGCAAGGAUAUACAUGAGGAUCACCCAUGUAGUACGUGAACCAGGUUUUCCUGAGUAGAAGGUGCAGACA”: the “apparent Kd” value under setting [1] was determined as 36 nM and the “apparent Kd” value under setting [2] was found to be 34.3 nM.

Turning to “UAUUAACACGAAGGAUAUGCUUACAUGAGGAUCACCCAUGUAUGUAUAUUGAUCCAGAGUUUUGAGCAGAAGGUCGUGAGUAAA”, the “apparent Kd” value under setting [1] came out at 32.2 nM and the “apparent Kd” value under setting [2] came out at 153 nM.

Consider “AUAUCUCCCUAGAAGGUGUAACGACAAUUGCAUCACGUAGUUGGCGUAGCAAGGAUAUGGGACAUGAGGAUCACCCAUGUGGAU”, for which the “apparent Kd” value amounted to 15.9 nM under setting [3] and 8.88 nM under setting [4].

Regarding “UGGUGACGUGUAGGAUAUGGAGGUGGGUUUUGGCCAGAAGGACAUGAGGAUCACCCAUGUGGUAGAGGGUUGGCGGCGGCCCGU”, the “apparent Kd” value by setting is: under setting [1], 16.9 nM; under setting [2], 15.1 nM.

As to “GUACUGUAGUGAGGAUAUACGAGAUCGAUAGAUCGGCGAUCCAUUUAUACAUGAGGAUCACCCAUGUAGAAGGCACUUCAGUAC”, the “apparent Kd” value reads like this: under setting [1], 5.62 nM; under setting [2], 56.6 nM.

Usually apparent Kd stands for the concentration giving half-maximal binding under the conditions of the assay.
